# In the library only some 2.2% were active in any assay of this set; here they are far more common.
# NRP1-CendR mod: modulators of CendR peptide binding to NRP-1, primary screen, biochemical, fluorescence polarization, uHTS. 360,000 compounds, 0.85% hits. AID 602438, 2012. inhibition, % at 25 µM. FAM-RPARPAR peptide binding to NRP-1;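 active means inhibition or corrected inhibition above about 18%, plus a signal ratio from 0.5 to 1.5, limit read from the data, passing the limit was not always enough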
# ARFGAP1 inhibitor: inhibitors of rat ARFGAP1 GAP activity, primary screen, biochemical, fluorescence polarization, GDP tracer | Arfgap1-stimulated ARF1 GTP hydrolysis, GDP FP detection | 360,000 compounds, 0.26% hits | ADP-ribosylation factor GTPase-activating protein 1 (Rattus norvegicus), Q62848 | inhibition, % at 16.5 µM;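 active means inhibition above a per-plate limit, mean inhibition of low control wells plus 3 SD, cut at about 25% in these data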
# Target sequence (Q62848 1-136 limits assumed): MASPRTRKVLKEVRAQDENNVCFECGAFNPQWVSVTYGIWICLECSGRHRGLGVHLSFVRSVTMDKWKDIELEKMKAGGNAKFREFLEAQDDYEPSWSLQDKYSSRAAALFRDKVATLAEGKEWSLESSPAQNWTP
#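 System: truncated rat Arfgap1 GAP domain / Medium: HEPES-based buffer, pH 7.5 / Also added: N-terminally truncated human ARF1-GTP substrate / Incubation: enzyme reaction 120 min at 25 °C after 20 min preincubation / Measured by: FP of antibody-bound GDP Alexa 633 tracer, ex 620/em 688 nm / Replicates: singlicate, each compound tested once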
# Exocytosis inh: LAMP-1 surface exposure blockers, TALL-104 cells – cell-based, flow cytometry, MLPCN library, primary screen; TALL-104 LAMP-1 surface exposure; cells stimulated with thapsigargin and PMA; inhibition, % at 10 µM; 360,000 compounds, 0.66% hits;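 active means inhibition above about 55%, limit read from the data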
# V-ATPase pH: regulators of yeast V-ATPase proton pumping, primary screen, pHLuorin cytosolic pH fluorescence; S. cerevisiae; response, % at 10 µM; 350,000 compounds, 0.37% hits; in the data active means response mostly above about 7.3%, no sharp cut-off; inactive means mostly below about 5.4%; further: actives read high
# ASAP1 GAP inh: inhibitors of human ASAP1 ArfGAP activity, primary screen, biochemical, fluorescence polarization; Arf-GAP with SH3 domain, ANK repeat and PH domain-containing protein 1 (Homo sapiens), …; ASAP1-stimulated ARF1 GTP hydrolysis, GDP FP detection; inhibition, % at 16.5 µM; 360,000 compounds, 0.19% hits; AID 624377, 2012; in the data active means inhibition above about 25%
# Numbers stand for hits; – = inactive; · = no result given.
SMILES,NRP1-CendR mod,ARFGAP1 inhibitor,Exocytosis inh,V-ATPase pH,ASAP1 GAP inh
COC(=O)C1=C(C)N(Cc2ccccc2C(F)(F)F)C(=NCc2ccc(OC)cc2)NC1c1cccc(Cl)c1 (configuration not stated),·,–,·,·,–
Cc1ncoc1C(=O)N1CCCC(C(=O)c2cccc(OC(C)C)c2)C1 (configuration not stated),–,–,–,–,–
CCN(CC)CCCNC(=S)N1CCN(c2nc(-c3ccc(F)cc3)cs2)CC1,–,–,69,–,–
COc1ccccc1OCCn1cc(C(=O)O)c2ccccc21,–,–,–,–,–
c1cc2c(cc1Cn1cnnn1)OCO2,21.9,–,–,–,–
C[C@H](NC(=O)[C@H](Cc1ccccc1)NC(=O)c1cc2cc(Cl)ccc2n1C)C(=O)O,–,–,–,–,–
COCCN1C(=O)[C@H]2C[C@@]13O[C@H](c1ccc(C(F)(F)F)cc1)N=C3C[C@H](c1ccccc1)[C@H]2C,·,–,·,·,–
CC1CCCN(C(C(=O)Nc2ccc3c(c2)OCO3)c2ccccc2)C1 (configuration not stated),–,–,–,14,–
O=C(c1ccoc1)N1CCN(c2cc(-c3ccccc3)nc3cc(-c4ccccc4)nn23)CC1,–,–,–,–,–
O=C(COC(=O)c1ccccc1C(=O)OCC(=O)NCCc1c[nH]c2ccccc12)NCCc1c[nH]c2ccccc12,–,–,–,–,–
CC1CC(C)CN(C(=O)COc2ccc(-c3nnco3)cc2)C1 (configuration not stated),–,–,–,–,–
CCN(CC)CCN(C(=O)c1ccc2c(c1)CCCC2)c1nc2cc(OC)c(OC)cc2s1,–,·,56,–,·
CC1(C(=O)NCc2ccccc2)CCC(=O)N1CCc1c[nH]c2ccccc12 (configuration not stated),24,–,–,·,–
COc1ccc(OC)c(C2=Nn3c(nnc3-c3cc(OC)c(OC)c(OC)c3)SC2)c1,–,–,–,–,–
O=C(CCc1c[nH]c2ccccc12)Nc1ccc(Oc2cccnc2)cc1,·,–,·,·,–
CC(=O)Oc1ccc2c(c1)CCC1C2CCC2(C)C(OC(C)=O)CCC12 (configuration not stated),–,–,–,–,–
Cc1c(NC(=S)N/N=C/C=C/c2ccc([N+](=O)[O-])cc2)c(=O)n(-c2ccccc2)n1C,35.5,–,–,–,–
Cc1cc(C(=O)c2ccc3ccccc3c2)c(C)o1,–,–,73.2,–,–
C[C@H](NC(=O)c1ncn2c1C(=O)N[C@@H](C)C2)c1ccccc1,–,–,–,–,–
Cc1cc(C)n(CCc2nc(-c3cccs3)cs2)n1,31,–,–,–,–
Cc1ccc[n+](CC(=O)Nc2ccc(N(C)C)cc2)c1,–,–,–,–,–
COc1ccc(CN2CC[C@H]3C=CC[C@@H](C(=O)NCCc4ccccc4)[C@H]3C2=O)cc1OC,24,–,–,–,–
Cn1nccc1C(=O)N1CCN(C23CC4CC(CC(C4)C2)C3)CC1,30.9,–,–,–,–
Cc1nn(-c2ccccc2)c(C)c1NC(=O)COC(=O)/C=C/c1ccccc1,–,–,–,–,–
C[C@@H]1CCCCO[C@@H](CN(C)S(=O)(=O)c2ccccc2)[C@@H](C)CN([C@H](C)CO)C(=O)c2cc(N(C)C)ccc2O1,–,–,–,–,–
SMILES,NRP1-CendR mod,ARFGAP1 inhibitor,Exocytosis inh,V-ATPase pH,ASAP1 GAP inh
CC(C)(C)OC(=O)[C@H](CCCCN)NC(=O)c1nc[nH]c1C(=O)N[C@@H](CCCCN)C(=O)OC(C)(C)C,21.3,–,–,–,–
O=S(=O)(c1ccc(F)cc1)N1CCN(CC(O)COCc2ccccc2)CC1 (configuration not stated),–,–,–,–,–
CCOC(=O)c1c(NC(C)=O)sc2c1CCC(C=O)=C2Sc1ccccc1,–,–,95,–,–
CCn1ncc2c(=O)c(C(=O)c3ccccc3)c[nH]c21,·,–,·,·,–
Cc1ccc2c(c1)c1c(c(=O)n(-c3ccccc3C)c(=O)n1CC(=O)NCC1CCCO1)n2C (configuration not stated),31,–,–,–,–
COc1cc(-c2nnc(SCC(=O)Nc3ccc(C(=O)O)cc3)o2)cc(OC)c1OC,31.3,–,–,–,–
CCCCC1=CC2=CC(=O)C(C)(OC(=O)CC)C(=O)C2=CN1c1ccc(OC)cc1 (configuration not stated),24,–,–,–,–
CN1CCN(CCCNc2nc3ccccc3c3nc(-c4ccccc4)nn23)CC1,–,–,–,–,–
Cc1cc(-c2ccc(S(=O)(=O)NCc3ccc(Cl)cc3)cc2)on1,28,–,–,–,–

# Screening results as filed in PubChem.
